Data as given in ChEMBL document CHEMBL3085749, “Design, optimization, and biological evaluation of novel keto-benzimidazoles as potent and selective inhibitors of phosphodiesterase 10A (PDE10A)” (J Med Chem, 2013).

Legend:
Format in all cases: ADME, organism-based
[1] = Oral bioavailability in Sprague-Dawley rat at 10 mg/kg by LC-MS/MS analysis; conditions: in vivo
How it was run: (§1)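 Fed male Sprague−Dawley rats. Vehicle for iv was 100% DMSO; for po and ip it was 1% Tween and 2% HPMC with methanesulfonic acid, pH 2.2. Reported parameters are Cl (L/h/kg), Vss (L/kg), AUC (μM·h), T1/2 (h) and %F.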

[2] = AUC in Sprague-Dawley rat at 10 mg/kg, po by LC-MS/MS analysis; design: dose 10 mg/kg, route oral; conditions: plasma; how it was run: as §1
[3] = AUC in Sprague-Dawley rat at 2 mg/kg, iv by LC-MS/MS analysis; design: dose 2 mg/kg, route intravenous; conditions: plasma
[4] = Volume of distribution at steady state in Sprague-Dawley rat at 2 mg/kg, iv by LC-MS/MS analysis; design: dose 2 mg/kg, route intravenous; conditions: in vivo, read-out: Vdss
[5] = Oral bioavailability in Sprague-Dawley rat at 5 mg/kg by LC-MS/MS analysis; conditions: in vivo
[6] = AUC in Sprague-Dawley rat at 5 mg/kg, po by LC-MS/MS analysis; design: dose 5 mg/kg, route oral; conditions: plasma

| bioavailability [1] | AUC [2] | AUC [3] | Vd [4] | bioavailability [5] | AUC [6] | Structure (SMILES) |
| --- | --- | --- | --- | --- | --- | --- |
| 52% | 11.7 µM·h | 4.5 µM·h | 1.28 L/kg |  |  | O=C(c1ccc(Oc2nccnc2N2CCC(O)CC2)cc1)c1nc2ccccc2[nH]1 |
|  |  | 62.1 µM·h | 0.165 L/kg | 56% | 79.2 µM·h | CC(=O)N1CCN(c2nccnc2Oc2ccc(C(=O)c3nc4ccccc4[nH]3)cc2)CC1 |
